This is an account of results in ChEMBL document CHEMBL3414433, “Discovery and profiling of a selective and efficacious Syk inhibitor” (J Med Chem, 2015).

For data set [1], the target named is T1, Tyrosine-protein kinase receptor UFO (Homo sapiens, UniProt P30530).
T1 sequence (P30530 whole entry): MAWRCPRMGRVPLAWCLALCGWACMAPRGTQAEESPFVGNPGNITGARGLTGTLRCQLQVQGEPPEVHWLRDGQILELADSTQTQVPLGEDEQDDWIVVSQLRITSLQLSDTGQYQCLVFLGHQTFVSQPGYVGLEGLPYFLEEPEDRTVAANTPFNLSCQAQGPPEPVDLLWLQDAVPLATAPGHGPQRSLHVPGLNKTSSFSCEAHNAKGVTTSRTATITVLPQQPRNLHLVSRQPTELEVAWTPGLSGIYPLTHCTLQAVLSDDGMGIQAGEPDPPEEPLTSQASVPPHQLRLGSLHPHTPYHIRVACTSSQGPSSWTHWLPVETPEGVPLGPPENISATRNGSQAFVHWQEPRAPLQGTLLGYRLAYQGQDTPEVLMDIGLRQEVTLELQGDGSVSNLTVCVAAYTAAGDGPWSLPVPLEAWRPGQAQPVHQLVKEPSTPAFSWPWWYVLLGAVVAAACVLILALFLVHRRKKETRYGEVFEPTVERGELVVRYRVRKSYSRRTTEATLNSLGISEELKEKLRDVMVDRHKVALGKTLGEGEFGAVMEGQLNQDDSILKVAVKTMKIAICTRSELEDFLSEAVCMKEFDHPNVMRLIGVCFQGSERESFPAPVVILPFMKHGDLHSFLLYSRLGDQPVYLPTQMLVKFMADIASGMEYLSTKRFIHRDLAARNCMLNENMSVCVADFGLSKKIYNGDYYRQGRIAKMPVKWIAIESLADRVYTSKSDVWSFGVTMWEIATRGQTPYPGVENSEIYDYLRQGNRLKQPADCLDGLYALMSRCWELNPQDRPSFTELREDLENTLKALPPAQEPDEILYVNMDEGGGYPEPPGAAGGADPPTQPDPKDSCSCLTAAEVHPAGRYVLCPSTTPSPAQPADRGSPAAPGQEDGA
The experiment in a line: Competitive binding affinity to human AXL.

In data set [2] the target is Proto-oncogene tyrosine-protein kinase ROS (Homo sapiens, UniProt P08922). The experiment in a line: Competitive binding affinity to human ROS1.
Data set [3] in a line: Oral bioavailability in Beagle dog at 0.3 mg/kg. It counts as ADME, organism-based, Canis lupus familiaris. The note with it: in vivo. The method, boiled down:
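Beagle dogs dosed one-in-one. The i.v. dose was 0.1 mg/kg in NMP/PEG200 (3:7), and the p.o. dose was 0.3 mg/kg in MC/water (0.5:99.5). Blood levels were followed after each route.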

For data set [4], the target named is Mitotic checkpoint serine/threonine-protein kinase BUB1 (Homo sapiens, UniProt O43683). The experiment in a line: Competitive binding affinity to human BUB1.
In data set [5] the test system is Rattus norvegicus. The experiment in a line: In vivo inhibition of Syk in Lewis rat assessed as reduction in FcgR-induced SLP76 phosphorylation in peripheral blood monocytes at 22 mg/kg, po measured after 4 hrs relative to vehicle-treated control. It counts as functional. The method, boiled down: (§1)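 Single oral dose of 22 mg/kg to Lewis rats; blood sampled at 2, 4 and 24 h after dosing for compound level and ex vivo FcγR-induced phospho-SLP76 in peripheral blood monocytes.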

Data set [6] in a line: Mean residence time in Sprague-Dawley rat at 1 mg/kg, iv and 3 mg/kg, po administered as cassette dosing. It counts as ADME, organism-based. As to conditions: in vivo. The method, boiled down:
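Rats were dosed i.v. at 1 mg/kg in NMP/PEG200 (3:7) and p.o. at 3 mg/kg in CMC/water/Tween (0.5:99:0.5). PK parameters were derived from blood concentration–time curves for both routes.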

Data set [7] concerns the target Voltage-gated inwardly rectifying potassium channel KCNH2 (Homo sapiens, UniProt Q12809). The experiment in a line: Inhibition of human ERG by GLP study.
Data set [8] relates to Rattus norvegicus. The experiment in a line: In vivo inhibition of Syk in Lewis rat assessed as reduction in FcgR-induced SLP76 phosphorylation in peripheral blood monocytes at 22 mg/kg, po measured after 24 hrs relative to vehicle-treated control. It counts as functional. The gist of the method: as §1
In data set [9] the target is T2, Tyrosine-protein kinase ZAP-70 (Homo sapiens, UniProt P43403).
T2 sequence (P43403 whole entry): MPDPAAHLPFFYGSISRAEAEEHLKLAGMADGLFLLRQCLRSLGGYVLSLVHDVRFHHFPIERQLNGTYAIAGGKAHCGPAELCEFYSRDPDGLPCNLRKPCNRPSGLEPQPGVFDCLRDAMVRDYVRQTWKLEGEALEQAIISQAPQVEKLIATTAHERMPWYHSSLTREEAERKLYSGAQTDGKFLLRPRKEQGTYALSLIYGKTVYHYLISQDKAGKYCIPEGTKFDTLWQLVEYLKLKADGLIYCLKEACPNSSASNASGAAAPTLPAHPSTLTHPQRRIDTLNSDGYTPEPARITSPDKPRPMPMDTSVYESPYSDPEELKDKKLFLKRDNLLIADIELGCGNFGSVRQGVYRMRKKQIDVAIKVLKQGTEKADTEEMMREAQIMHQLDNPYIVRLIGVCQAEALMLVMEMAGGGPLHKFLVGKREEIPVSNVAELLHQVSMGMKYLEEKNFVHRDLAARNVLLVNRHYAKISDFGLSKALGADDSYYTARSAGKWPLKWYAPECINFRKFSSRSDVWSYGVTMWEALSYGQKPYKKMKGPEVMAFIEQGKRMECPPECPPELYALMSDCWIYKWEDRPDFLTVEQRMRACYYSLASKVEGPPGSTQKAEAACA
The experiment in a line: Inhibition of ZAP70 in anti-CD3 stimulated human Jurkat T cells assessed as SLP76 phosphorylation at Y128 preincubated for 30 mins followed by anti-CD3 stimulation measured after 2 mins by FACS analysis. It counts as cell-based. The method, boiled down:
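Jurkat T cells washed in RPMI/0.1% FCS, preincubated with compound 30 min at 37 °C, stimulated with anti-TCR OKT3 (30 μg/mL final) 2 min at 37 °C, fixed in 2% PFA, permeabilized in 90% methanol, stained anti-SLP76 pY128 80 min at RT; flow cytometry. IC50 from factor F = MFI × percent positive cells.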

Data set [10] addresses T2, Tyrosine-protein kinase ZAP-70. The experiment in a line: Competitive binding affinity to human ZAP70.
The species entered for data set [11] is Rattus norvegicus. The experiment in a line: Hepatotoxicity in rat assessed as single necrosis of hepatocytes measured for 4 weeks by GLP study. It counts as toxicity, organism-based, Hepatocyte. As to conditions: 672 h.
Data set [12] is described as follows: Drug uptake in blood of Lewis rat collagen-induced arthritis model at 10 mg/kg, po qd administered on day 15 post immunization measured at 4 hrs on day 18. It counts as ADME, organism-based. Also noted: dose 10 mg/kg, route oral. The note with it: read-out: Drug uptake. The method, boiled down:
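Collagen-arthritic Lewis rats given 3, 10 or 30 mg/kg p.o. once daily from day 15; blood levels measured on day 18 (third day of treatment) at 4, 8 and 24 h after dosing.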

Data set [13] relates to Rattus norvegicus. The experiment in a line: Dose normalized Cmax in Sprague-Dawley rat at 1 mg/kg, iv and 3 mg/kg, po administered as cassette dosing. It counts as ADME, organism-based. As to conditions: in vivo. The gist of the method: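 Rat PK: i.v. 1 mg/kg in NMP/PEG200 (3:7); p.o. 3 mg/kg in CMC/water/Tween (0.5:99:0.5). Exposure values dose normalized.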
The next data set is filed under the species Canis familiaris. The experiment in a line: Hepatotoxicity in dog assessed as single necrosis of hepatocytes measured for 4 weeks by GLP study. It counts as toxicity, organism-based, Canis lupus familiaris, Hepatocyte. As to conditions: 672 h.

Mitotic checkpoint serine/threonine-protein kinase BUB1, sequence (O43683 whole entry): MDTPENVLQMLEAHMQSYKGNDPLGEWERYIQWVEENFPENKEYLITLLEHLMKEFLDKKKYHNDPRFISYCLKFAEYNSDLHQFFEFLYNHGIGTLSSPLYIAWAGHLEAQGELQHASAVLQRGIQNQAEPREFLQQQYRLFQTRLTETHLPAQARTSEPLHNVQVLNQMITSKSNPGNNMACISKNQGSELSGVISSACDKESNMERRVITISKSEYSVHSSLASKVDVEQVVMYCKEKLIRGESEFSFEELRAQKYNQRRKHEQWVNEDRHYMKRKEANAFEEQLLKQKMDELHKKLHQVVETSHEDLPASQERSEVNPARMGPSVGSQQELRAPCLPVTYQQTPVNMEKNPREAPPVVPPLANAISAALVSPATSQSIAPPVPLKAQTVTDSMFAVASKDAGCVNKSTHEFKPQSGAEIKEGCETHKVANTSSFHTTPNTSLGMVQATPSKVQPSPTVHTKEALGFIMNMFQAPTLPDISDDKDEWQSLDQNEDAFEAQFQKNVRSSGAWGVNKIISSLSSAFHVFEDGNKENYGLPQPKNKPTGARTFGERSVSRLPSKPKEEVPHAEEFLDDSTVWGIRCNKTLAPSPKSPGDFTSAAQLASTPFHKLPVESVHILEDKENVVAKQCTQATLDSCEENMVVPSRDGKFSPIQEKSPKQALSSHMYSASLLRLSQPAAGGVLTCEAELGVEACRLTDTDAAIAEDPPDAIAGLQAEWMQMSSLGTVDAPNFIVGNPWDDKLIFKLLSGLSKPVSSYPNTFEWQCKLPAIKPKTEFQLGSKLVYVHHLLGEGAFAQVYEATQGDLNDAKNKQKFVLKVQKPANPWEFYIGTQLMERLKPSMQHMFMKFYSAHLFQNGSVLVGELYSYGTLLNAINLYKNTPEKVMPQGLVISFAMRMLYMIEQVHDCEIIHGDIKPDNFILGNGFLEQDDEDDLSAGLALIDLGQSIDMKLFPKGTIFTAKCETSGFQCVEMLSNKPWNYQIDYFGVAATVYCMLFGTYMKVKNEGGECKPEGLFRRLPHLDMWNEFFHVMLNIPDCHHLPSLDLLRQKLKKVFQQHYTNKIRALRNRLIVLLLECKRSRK
Proto-oncogene tyrosine-protein kinase ROS, sequence (P08922 whole entry): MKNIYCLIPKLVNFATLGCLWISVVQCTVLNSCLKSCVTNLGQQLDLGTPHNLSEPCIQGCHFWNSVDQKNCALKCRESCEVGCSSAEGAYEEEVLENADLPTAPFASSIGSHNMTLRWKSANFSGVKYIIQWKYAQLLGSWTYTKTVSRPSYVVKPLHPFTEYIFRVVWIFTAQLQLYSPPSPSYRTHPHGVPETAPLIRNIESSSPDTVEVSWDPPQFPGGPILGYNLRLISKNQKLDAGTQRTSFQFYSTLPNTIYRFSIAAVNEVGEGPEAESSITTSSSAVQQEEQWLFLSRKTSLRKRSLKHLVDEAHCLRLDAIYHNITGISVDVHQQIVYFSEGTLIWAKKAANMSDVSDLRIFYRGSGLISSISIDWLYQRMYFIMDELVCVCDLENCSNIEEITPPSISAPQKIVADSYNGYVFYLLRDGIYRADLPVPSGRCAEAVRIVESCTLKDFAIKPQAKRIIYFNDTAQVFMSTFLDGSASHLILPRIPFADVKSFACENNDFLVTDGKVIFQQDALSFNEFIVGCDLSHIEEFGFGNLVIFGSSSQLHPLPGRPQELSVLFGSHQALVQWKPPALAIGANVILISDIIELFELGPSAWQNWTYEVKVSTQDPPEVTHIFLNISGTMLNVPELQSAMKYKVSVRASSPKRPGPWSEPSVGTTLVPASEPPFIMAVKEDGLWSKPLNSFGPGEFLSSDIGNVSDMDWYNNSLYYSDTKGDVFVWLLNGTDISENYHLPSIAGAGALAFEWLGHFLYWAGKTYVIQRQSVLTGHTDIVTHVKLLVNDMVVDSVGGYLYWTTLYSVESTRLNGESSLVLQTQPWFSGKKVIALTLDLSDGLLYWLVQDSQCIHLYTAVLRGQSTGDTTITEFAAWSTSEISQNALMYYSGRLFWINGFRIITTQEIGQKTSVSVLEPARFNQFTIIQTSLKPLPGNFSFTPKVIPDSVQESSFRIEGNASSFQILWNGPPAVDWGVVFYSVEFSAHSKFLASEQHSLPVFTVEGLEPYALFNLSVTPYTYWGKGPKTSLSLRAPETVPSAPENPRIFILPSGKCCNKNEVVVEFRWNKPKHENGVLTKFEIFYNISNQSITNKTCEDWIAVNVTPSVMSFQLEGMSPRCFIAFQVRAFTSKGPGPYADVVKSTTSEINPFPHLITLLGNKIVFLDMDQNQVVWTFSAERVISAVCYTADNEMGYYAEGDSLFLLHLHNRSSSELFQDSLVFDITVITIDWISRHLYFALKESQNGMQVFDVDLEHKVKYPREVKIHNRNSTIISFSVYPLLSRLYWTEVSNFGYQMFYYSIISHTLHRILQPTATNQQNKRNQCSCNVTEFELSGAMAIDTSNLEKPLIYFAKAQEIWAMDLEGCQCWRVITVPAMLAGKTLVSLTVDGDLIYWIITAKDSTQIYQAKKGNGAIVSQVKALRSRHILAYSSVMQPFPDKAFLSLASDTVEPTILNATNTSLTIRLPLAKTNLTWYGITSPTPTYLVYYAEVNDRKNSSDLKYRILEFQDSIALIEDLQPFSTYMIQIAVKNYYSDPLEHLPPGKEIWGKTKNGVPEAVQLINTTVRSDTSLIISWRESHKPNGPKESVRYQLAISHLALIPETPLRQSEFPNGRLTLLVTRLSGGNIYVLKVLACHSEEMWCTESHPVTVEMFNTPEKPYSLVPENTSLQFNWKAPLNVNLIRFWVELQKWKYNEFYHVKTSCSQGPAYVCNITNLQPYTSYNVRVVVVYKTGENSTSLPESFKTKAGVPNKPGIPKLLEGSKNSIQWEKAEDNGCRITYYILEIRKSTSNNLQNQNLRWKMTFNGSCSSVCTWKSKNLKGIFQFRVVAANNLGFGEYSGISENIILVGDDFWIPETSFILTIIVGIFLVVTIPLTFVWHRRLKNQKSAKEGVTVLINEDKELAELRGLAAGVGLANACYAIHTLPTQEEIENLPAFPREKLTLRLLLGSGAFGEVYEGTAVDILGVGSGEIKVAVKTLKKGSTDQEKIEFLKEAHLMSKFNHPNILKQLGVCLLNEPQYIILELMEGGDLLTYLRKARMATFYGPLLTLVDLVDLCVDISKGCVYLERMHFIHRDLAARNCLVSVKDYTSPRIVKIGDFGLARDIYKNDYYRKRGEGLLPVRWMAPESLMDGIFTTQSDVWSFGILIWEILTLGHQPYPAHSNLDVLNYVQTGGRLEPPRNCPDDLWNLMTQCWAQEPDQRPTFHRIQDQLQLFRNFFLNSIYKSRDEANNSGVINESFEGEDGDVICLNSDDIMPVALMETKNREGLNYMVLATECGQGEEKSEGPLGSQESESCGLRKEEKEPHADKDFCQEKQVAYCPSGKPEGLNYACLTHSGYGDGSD
Voltage-gated inwardly rectifying potassium channel KCNH2, sequence (Q12809 whole entry): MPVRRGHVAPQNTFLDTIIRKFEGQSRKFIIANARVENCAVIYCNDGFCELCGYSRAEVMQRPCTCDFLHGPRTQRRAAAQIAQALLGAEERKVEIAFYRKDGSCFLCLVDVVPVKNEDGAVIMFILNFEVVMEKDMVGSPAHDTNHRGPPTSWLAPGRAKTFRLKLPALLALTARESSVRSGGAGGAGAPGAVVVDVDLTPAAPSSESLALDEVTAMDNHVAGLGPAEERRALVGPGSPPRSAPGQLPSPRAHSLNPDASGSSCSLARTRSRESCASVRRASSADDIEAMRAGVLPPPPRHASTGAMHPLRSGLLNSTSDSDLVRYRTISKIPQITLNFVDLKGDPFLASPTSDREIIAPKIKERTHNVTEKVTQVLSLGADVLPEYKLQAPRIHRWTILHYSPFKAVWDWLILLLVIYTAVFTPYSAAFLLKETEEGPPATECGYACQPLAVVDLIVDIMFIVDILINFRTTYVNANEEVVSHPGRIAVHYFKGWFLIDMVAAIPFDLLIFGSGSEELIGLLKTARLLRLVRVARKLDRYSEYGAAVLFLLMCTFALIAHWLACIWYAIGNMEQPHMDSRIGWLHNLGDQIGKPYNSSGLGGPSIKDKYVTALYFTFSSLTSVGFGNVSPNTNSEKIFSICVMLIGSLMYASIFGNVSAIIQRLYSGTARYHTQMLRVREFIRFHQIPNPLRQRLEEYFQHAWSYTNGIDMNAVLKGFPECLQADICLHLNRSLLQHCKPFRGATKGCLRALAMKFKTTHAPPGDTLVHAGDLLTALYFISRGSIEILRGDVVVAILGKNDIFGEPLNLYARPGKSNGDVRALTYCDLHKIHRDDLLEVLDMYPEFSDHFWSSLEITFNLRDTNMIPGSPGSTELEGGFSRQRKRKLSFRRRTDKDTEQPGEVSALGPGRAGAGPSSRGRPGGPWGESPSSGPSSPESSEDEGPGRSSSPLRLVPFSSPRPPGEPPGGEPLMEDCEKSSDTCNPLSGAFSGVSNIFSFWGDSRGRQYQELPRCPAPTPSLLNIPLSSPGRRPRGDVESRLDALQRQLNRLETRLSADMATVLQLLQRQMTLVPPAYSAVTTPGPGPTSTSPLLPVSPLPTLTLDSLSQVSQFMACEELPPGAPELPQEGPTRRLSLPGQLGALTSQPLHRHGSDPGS

`NC(=O)c1nnc(N[C@@H]2CCCC[C@@H]2N)nc1Nc1cccc2cc[nH]c12`: the Kd in [1] was determined as 71 nM; in [2], 120 nM; in data set [4] it was 240 nM; in [10] it was 65 nM. For the same compound, in data set [3], the bioavailability was 54%. For the same compound, the inhibition in vivo at 22 mg/kg is 85% with Rattus norvegicus [5] and 45% in the data set on Rattus norvegicus [8]. Besides, in [6], the MRT worked out at 8.7 h. For the same compound, the IC50 was 5000 nM in data set [7] and 2530 nM in [9]. In addition, the Activity entry in the data set filed under Rattus norvegicus [11] and in the data set listed under Canis familiaris was “Toxic” in each case. In data set [12], the concentration at 4 h turned out to be 866 nM. In the data set with Rattus norvegicus [13], this compound gave a Cmax/dose of 80 nM.
